This note sets out measurements from ChEMBL document CHEMBL1153422, “N6-Cycloalkyl- and N6-bicycloalkyl-C5'(C2')-modified adenosine derivatives as high-affinity and selective agonists at the human A1 adenosine receptor with antinociceptive effects in mice” (J Med Chem, 2009).

Assay [1] concerns Mus musculus. As to the kind of experiment: Analgesic activity in mouse assessed as reduction of formalin-induced late nociceptive behavior at 2 mg/kg, ip administered 10 mins before formalin challenge measured every 5 mins for 60 mins in presence of adenosine A1 receptor antagonist DPCPX. In kind it is functional, organism-based. Also noted: dose 2 mg/kg. A digest of the protocol: (§1)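 Mice, n = 8-10 per group, randomly assigned; drug or vehicle (0.9% NaCl) given i.p. 10 min before 1.25% formalin in saline (30 µL) into dorsal hind paw; DPCPX 3 mg/kg i.p. co-administered where stated. Lifting, licking, shaking, flinching timed every 5 min for 60 min; early phase 0-7 min, late 15-60 min; mean ± SEM.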

Assay [2] deals with Mus musculus. The assay can be described thus: Analgesic activity in mouse assessed as reduction of formalin-induced early nociceptive behavior at 2 mg/kg, ip administered 10 mins before formalin challenge measured every 5 mins for 60 mins in presence of adenosine A1 receptor antagonist DPCPX. In kind it is functional, organism-based. Set-up: dose 2 mg/kg. A digest of the protocol: as §1

Molecules are shown by their SMILES. Active and inactive are the calls of the source. No cut-off for these calls is given here.

As to `CCCn1c(=O)c2[nH]c(C3CCCC3)nc2n(CCC)c1=O`, the outcome in the assay with Mus musculus [1] and with Mus musculus [2] was inactive.
